Data published in ChEMBL document CHEMBL4725483, “Simultaneous Inhibition of SIRT2 Deacetylase and Defatty-Acylase Activities via a PROTAC Strategy” (ACS Med Chem Lett, 2020).
Calls of active or inactive are those of the source. The calls are words filed in the database; no cut-off is given here.

Tests used:
[1] = target: T1, Protein cereblon/NAD-dependent protein deacetylase sirtuin-2 (Homo sapiens) (UniProt Q8IXJ6+Q96SW2); assay: Protac activity at CRBN/SIRT2 in human MCF7 cells assessed as SIRT2 degradation at 5 to 10 uM after 48 hrs by immunoblot analysis; format: cell-based; conditions: dose microM 5-10, time 48.0 hrs
Procedure, shortened: (§1)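 Cells exposed to compound at the indicated concentrations for 48 h. SIRT1, SIRT2 and SIRT3 levels were read by immunoblot.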

[2] = target: T2, NAD-dependent protein deacetylase sirtuin-2 (Homo sapiens, UniProt Q8IXJ6); assay: Inhibition of human SIRT2 deacetylation activity using H3K9Ac as substrate in presence of NAD+ by HPLC analysis
T2 sequence (Q8IXJ6 whole entry): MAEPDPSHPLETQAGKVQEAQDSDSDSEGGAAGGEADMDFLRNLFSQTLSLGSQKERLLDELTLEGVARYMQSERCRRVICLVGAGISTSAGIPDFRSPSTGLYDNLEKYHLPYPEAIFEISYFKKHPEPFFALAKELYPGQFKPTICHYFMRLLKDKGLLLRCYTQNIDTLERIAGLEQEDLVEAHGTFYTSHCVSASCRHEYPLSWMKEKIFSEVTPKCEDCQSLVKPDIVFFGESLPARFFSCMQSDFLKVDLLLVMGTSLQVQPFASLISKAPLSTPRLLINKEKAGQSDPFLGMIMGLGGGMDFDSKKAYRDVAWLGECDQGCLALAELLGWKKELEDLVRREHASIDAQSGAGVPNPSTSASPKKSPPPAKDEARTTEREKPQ

[3] = target: T1, Protein cereblon/NAD-dependent protein deacetylase sirtuin-2 (Homo sapiens); assay: Protac activity at CRBN/SIRT2 in human MCF7 cells assessed as SIRT2 degradation at 10 uM by immunoblot analysis; format: cell-based; conditions: TDE = time-dependent effect
Procedure, shortened: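 MCF7 cells treated at a fixed concentration (10 or 25 μM) and harvested at several incubation times; SIRT2 level read by immunoblot.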

[4] = target: T1, Protein cereblon/NAD-dependent protein deacetylase sirtuin-2 (Homo sapiens); assay: Protac activity at CRBN/SIRT2 in human MCF7 cells assessed as SIRT2 degradation at 50 uM after 48 hrs by immunoblot analysis; format: cell-based
Procedure, shortened: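 MCF7 cells given a range of concentrations below and above 5 μM (0.5 to 50 μM) for 48 h; SIRT2 measured by immunoblot against vehicle-treated cells.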

[5] = target: T3, Protein cereblon/NAD-dependent protein deacetylase sirtuin-3, mitochondrial (Homo sapiens) (UniProt Q9NTG7+Q96SW2); assay: Protac activity at CRBN/SIRT3 in human HEK293T cells stably expressing flag-tagged K-Ras4a-G12V assessed as inhibition of SIRT2 defatty-acylation at 1 uM incubated for 48 hrs by immunoblot analysis; format: cell-based; conditions: HEK-293T
Procedure, shortened: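 HEK 293T cells stably overexpressing Flag-tagged K-Ras4a-G12V (confirmed by pan-Ras blot) were exposed to 1 μM compound for 48 h. SIRT1, SIRT2 and SIRT3 levels were then read by immunoblot.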

[6] = target: T3, Protein cereblon/NAD-dependent protein deacetylase sirtuin-3, mitochondrial (Homo sapiens); assay: Protac activity at CRBN/SIRT3 in human HEK293T cells assessed as abundance ratio at 5 uM incubated for 16 hrs by TMT global proteomics assay relative to DMSO; format: cell-based; conditions: HEK-293T
Procedure, shortened: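 HEK 293T cells given 5 μM compound for 16 h. Global proteomics used Tandem Mass Tag labelling, and each sirtuin's abundance is given as a ratio of treated to DMSO-treated cells.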

[7] = target: Protein cereblon/NAD-dependent protein deacylase sirtuin-6 (Homo sapiens) (UniProt Q8N6T7+Q96SW2); assay: Protac activity at CRBN/SIRT6 in human HEK293T cells assessed as abundance ratio at 5 uM incubated for 16 hrs by TMT global proteomics assay relative to DMSO; format: cell-based; conditions: HEK-293T
Procedure, shortened: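 HEK 293T cells were treated for 16 h. Global proteome was quantified by Tandem Mass Tag labelling. The abundance ratio of each sirtuin was taken against DMSO-treated cells.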

[8] = target: T1, Protein cereblon/NAD-dependent protein deacetylase sirtuin-2 (Homo sapiens); assay: Protac activity at CRBN/SIRT2 in human MCF7 cells assessed as inhibition of SIRT2 deacetylation by measuring increase in acetylated-alpha tubulin level at 5 uM measured after 12 hrs by DAPI staining based immunofluorescence microscopic analysis; format: cell-based
Procedure, shortened: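 MCF7 cells treated for 12 h with 5 or 10 μM, DMSO as control. Acetyl-α-tubulin (K40) was imaged by immunofluorescence, and fluorescence intensity was quantified and normalized to vehicle.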

[9] = target: T1, Protein cereblon/NAD-dependent protein deacetylase sirtuin-2 (Homo sapiens); assay: Protac activity at CRBN/SIRT2 in human HEK293T cells stably expressing flag-tagged K-Ras4a assessed as inhibition of SIRT2 defatty-acylation at 1 uM incubated for 42 hrs followed by Alkyne-14 addition and measured after 6 hrs by immunoprecipitation based assay; format: cell-based; conditions: HEK-293T
Procedure, shortened: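 HEK 293T cells stably expressing Flag-K-Ras4a-G12V were treated with 1 μM compound for 42 h, then labelled with 50 μM Alk-14 for 6 h more. Flag-K-Ras4a was immunoprecipitated and a fluorescent dye attached by click chemistry. NH2OH was applied to strip cysteine fatty acylation, and lysine fatty acylation was measured by in-gel fluorescence and quantified relative to DMSO.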

MDA-MB-231 = assay: Cytotoxicity against human MDA-MB-231 cells assessed as reduction in cell viability after 72 hrs; format: functional, cell-based
Procedure, shortened: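 Cells incubated with compound or thalidomide for 72 h; cell viability read out at the end of exposure.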

[10] = target: T1, Protein cereblon/NAD-dependent protein deacetylase sirtuin-2 (Homo sapiens); assay: Protac activity at CRBN/SIRT2 in human BT549 cells assessed as SIRT2 degradation at 5 to 10 uM after 48 hrs by immunoblot analysis; format: cell-based; conditions: BT-549, dose microM 5-10, time 48.0 hrs; procedure, shortened: as §1
MCF7 = assay: Cytotoxicity against human MCF7 cells assessed as reduction in cell viability at 1 uM after 72 hrs; format: functional, cell-based
Homo sapiens = organism: Homo sapiens; assay: Selectivity ratio of IC50 for inhibition of human SIRT1 deacetylation activity to IC50 for inhibition of human SIRT2 deacetylation activity
Procedure, shortened: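 Ratio of SIRT1 deacetylase IC50 to SIRT2 deacetylase IC50, both measured with compound, NAD+ and enzyme preincubated before peptide substrate addition.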

T1 sequence (Q96SW2 whole entry, looked up, one chain of several): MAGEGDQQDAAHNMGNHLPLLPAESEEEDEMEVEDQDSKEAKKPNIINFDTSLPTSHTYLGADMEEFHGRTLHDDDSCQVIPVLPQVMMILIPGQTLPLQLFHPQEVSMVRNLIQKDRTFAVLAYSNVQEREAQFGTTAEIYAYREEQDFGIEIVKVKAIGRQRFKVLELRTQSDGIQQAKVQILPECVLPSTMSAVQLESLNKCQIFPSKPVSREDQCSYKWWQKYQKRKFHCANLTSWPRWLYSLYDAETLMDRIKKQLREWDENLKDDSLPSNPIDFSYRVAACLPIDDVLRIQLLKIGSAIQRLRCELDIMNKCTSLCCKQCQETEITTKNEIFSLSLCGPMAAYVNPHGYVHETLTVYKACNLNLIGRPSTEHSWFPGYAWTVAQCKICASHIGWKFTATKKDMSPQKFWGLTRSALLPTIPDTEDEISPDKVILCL
T3 sequence (Q96SW2 whole entry, looked up): as the sequence (Q96SW2 whole entry, looked up, one chain of several) above
T3 sequence (Q9NTG7 whole entry, looked up): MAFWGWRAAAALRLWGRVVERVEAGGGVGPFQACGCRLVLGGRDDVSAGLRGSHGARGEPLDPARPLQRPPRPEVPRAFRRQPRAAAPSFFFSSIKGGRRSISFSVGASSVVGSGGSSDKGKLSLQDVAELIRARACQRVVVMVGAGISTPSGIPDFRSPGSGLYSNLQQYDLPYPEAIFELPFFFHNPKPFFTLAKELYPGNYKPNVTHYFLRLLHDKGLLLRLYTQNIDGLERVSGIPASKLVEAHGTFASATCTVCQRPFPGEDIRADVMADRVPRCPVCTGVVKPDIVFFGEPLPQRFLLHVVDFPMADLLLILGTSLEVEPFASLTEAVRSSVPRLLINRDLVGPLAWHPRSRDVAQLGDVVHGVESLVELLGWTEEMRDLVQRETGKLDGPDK
Sequence of Protein cereblon/NAD-dependent protein deacylase sirtuin-6 (Homo sapiens) (Q8N6T7 2-355 limits assumed): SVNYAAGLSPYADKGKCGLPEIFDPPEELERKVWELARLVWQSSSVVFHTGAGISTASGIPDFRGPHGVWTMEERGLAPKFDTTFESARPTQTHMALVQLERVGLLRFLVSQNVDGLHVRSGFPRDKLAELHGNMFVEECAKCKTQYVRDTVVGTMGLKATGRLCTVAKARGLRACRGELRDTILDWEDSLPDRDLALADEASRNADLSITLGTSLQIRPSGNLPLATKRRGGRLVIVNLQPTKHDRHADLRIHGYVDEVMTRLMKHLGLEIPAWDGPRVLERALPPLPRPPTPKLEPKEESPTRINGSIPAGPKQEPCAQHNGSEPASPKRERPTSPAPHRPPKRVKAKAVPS
Sequence of Protein cereblon/NAD-dependent protein deacylase sirtuin-6 (Homo sapiens) (Q96SW2 whole entry partner): as the sequence (Q96SW2 whole entry, looked up, one chain of several) above

## CCCCCCCCCCCCCC(=S)NCCCC[C@H](NC(=O)CCOCCOCCOCCOCCNc1cccc2c1C(=O)N(C1CCC(=O)NC1=O)C2=O)C(=O)Nc1ccccc1 (stereo partly drawn)
[1]
  Activity: Active
[2]
  IC50: 93 nM
[3]
  Activity: Tde
[4]
  Activity: inactive
[5]
  Activity: inactive
[6]
  Activity: inactive
[7]
  Activity: inactive
[8]
  Activity: Active
[9]
  Activity: Active
MDA-MB-231
  Activity: Active
[10]
  Activity: Active
MCF7
  Activity: inactive
Homo sapiens
  Ratio IC50: 500
